Assay results taken from ChEMBL document CHEMBL1123602, “Synthesis and biological properties of N3-(4-methoxyfumaroyl)-L-2,3-diaminopropanoic acid dipeptides, a novel group of antimicrobial agents” (1987).
Values after ≈ are worked out from the molar mass of the structure shown.

How the values were obtained:
Bacillus pumilus [1] = assay: Antimicrobial activity against the strain of Bacillus pumilus(1697); type: functional
Outline: (§1)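 Agar dilution MIC on minimal agar Davis medium with 0.1% yeast extract and 0.1% casamino acids containing compound at 200 to 0.2 μg/mL (twofold steps). Cells at 10⁵ cfu/mL were loop-applied to the surface and incubated 24 h at 37 °C. Plates were read visually; MIC is the lowest concentration giving complete growth inhibition.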

Candida albicans [2] = assay: Antimicrobial activity against the strain of Candida albicans(AMB 25); type: functional
Outline: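 MIC by serial twofold dilution, 200 to 0.2 μg/mL, in YNB with 1% glucose. The inoculum was 10⁴ cfu/mL of an overnight culture grown in the same medium, incubated 48 h at 30 °C. Growth was read turbidimetrically; MIC is the lowest concentration giving complete growth inhibition.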

Escherichia coli = assay: Antimicrobial activity against the strain of Escherichia coli(ATCC 9637); type: functional; outline: as §1
Shigella sonnei [3] = assay: Antimicrobial activity against the strain of Shigella sonnei(433); type: functional; outline: as §1
Staphylococcus aureus = assay: Antimicrobial activity against the strain of Staphylococcus aureus (209P); type: functional; outline: as §1
Candida albicans [4] = assay: Antifungal activity against Candida albicans ATCC 26278 strain in YNB medium after incorporation of 10 ug per disk.; type: functional
Outline: (§2)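 C. albicans disk diffusion. YNB medium with 1% glucose and 1% agar was seeded with 10⁴ cfu/mL cells from an overnight Sabouraud culture and poured into dishes. Water-dissolved peptide was loaded onto 6.35-mm paper disks, which were placed on the agar. Zones of inhibition were measured after 48 h at 30 °C.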

Candida albicans [5] = assay: Antifungal activity against Candida albicans ATCC 26278 strain in YNB medium after incorporation of 20 ug per disk.; type: functional; outline: as §2
Candida albicans [6] = assay: Antifungal activity against Candida albicans ATCC 26278 strain in medium after incorporation of 10 nmol of GlcNAc antagonist per disk.; type: functional
Outline: (§3)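 Disk diffusion with the antagonist (GlcNAc or dipeptide) applied to the same 6.35-mm disk as the FMDP dipeptide. Base layer is YNB with 1% glucose and 1% agar, seeded with 10⁴ cfu/mL C. albicans from an overnight Sabouraud culture. Peptides were dissolved in water. Inhibition zones were measured after 48 h at 30 °C.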

Candida albicans [7] = assay: Antifungal activity against Candida albicans ATCC 26278 strain in medium after incorporation of 10 nmol of Leu-Met dipeptide antagonist per disk.; type: functional; outline: as §3
Candida albicans [8] = assay: Antifungal activity against Candida albicans ATCC 26278 strain in medium after incorporation of 10 nmol of Met-Val dipeptide antagonist per disk.; type: functional; outline: as §3
Shigella sonnei [9] = assay: Antibacterial activity against Shigella sonnei 433 strain in medium after incorporation of 10 nmol of GlcNAc antagonist per disk.
Bacillus pumilus [10] = assay: Antibacterial activity against Bacillus pumilus CCM 1697 strain in medium*after incorporation of 10 nmol of GlcNAc antagonist per disk.
Shigella sonnei [11] = assay: Antibacterial activity against Shigella sonnei 433 strain in medium after incorporation of 10 nmol of Leu-Met dipeptide antagonist per disk.
Shigella sonnei [12] = assay: Antibacterial activity against Shigella sonnei 433 strain in medium after incorporation of 10 nmol of Met-Val dipeptide antagonist per disk.
Bacillus pumilus [13] = assay: Antibacterial activity against Bacillus pumilus CCM 1697 strain in medium after incorporation of 10 nmol of Leu-Met dipeptide antagonist per disk.
Bacillus pumilus [14] = assay: Antibacterial activity against Bacillus pumilus CCM 1697 strain in medium after incorporation of 10 nmol of Met-Val dipeptide antagonist per disk.
Candida albicans [15] = assay: Activity against Candida albicans ATCC 26278 strain in YNB medium after incorporation of 10 ug per disk expressed as zone size; type: functional; outline: as §2
Candida albicans [16] = assay: Activity against Candida albicans ATCC 26278 strain in YNB medium after incorporation of 20 ug per disk expressed as zone size; type: functional; outline: as §2

Row | MIC (Bacillus pumilus [1]) | MIC (Candida albicans [2]) | MIC (Escherichia coli) | MIC (Shigella sonnei [3]) | MIC (Staphylococcus aureus) | SMILES | further results
1 | 0.8 µg/mL (≈ 2.54 µM) | 1.56 µg/mL (≈ 4.95 µM) | 100 µg/mL (≈ 317 µM) | 1.56 µg/mL (≈ 4.95 µM) | 12.5 µg/mL (≈ 39.6 µM) | COC(=O)/C=C/C(=O)NC[C@@H](NC(=O)[C@@H](N)C(C)C)C(=O)O | –
2 | 3.12 µg/mL (≈ 8.98 µM) | 0.8 µg/mL (≈ 2.3 µM) | 100 µg/mL (≈ 288 µM) | 3.12 µg/mL (≈ 8.98 µM) | 50 µg/mL (≈ 144 µM) | COC(=O)/C=C/C(=O)NC[C@@H](NC(=O)[C@@H](N)CCSC)C(=O)O | –
3 | > 200 µg/mL | 1.56 µg/mL (≈ 4.49 µM) | > 200 µg/mL | > 200 µg/mL | > 200 µg/mL | COC(=O)/C=C/C(=O)NC[C@@H](N)C(=O)N[C@@H](CCSC)C(=O)O | Zone size (Candida albicans [4]): 31 mm; Zone size (Candida albicans [5]): 35 mm; Zone size (Candida albicans [6]): 0 mm; Zone size (Candida albicans [7]): 0 mm; Zone size (Candida albicans [8]): 0 mm
4 | 1.56 µg/mL (≈ 4.74 µM) | 0.8 µg/mL (≈ 2.43 µM) | 100 µg/mL (≈ 304 µM) | 1.56 µg/mL (≈ 4.74 µM) | 12.5 µg/mL (≈ 38 µM) | COC(=O)/C=C/C(=O)NC[C@@H](NC(=O)[C@@H](N)CC(C)C)C(=O)O | Zone size (Candida albicans [4]): 39 mm; Zone size (Candida albicans [5]): 41 mm; Zone size (Candida albicans [6]): 0 mm; Zone size (Candida albicans [7]): 0 mm; Zone size (Candida albicans [8]): 0 mm
5 | 0.4 µg/mL (≈ 1.21 µM) | 0.8 µg/mL (≈ 2.43 µM) | 100 µg/mL (≈ 304 µM) | 3.12 µg/mL (≈ 9.47 µM) | 25 µg/mL (≈ 75.9 µM) | CCCC[C@H](N)C(=O)N[C@H](CNC(=O)/C=C/C(=O)OC)C(=O)O | Zone size (Shigella sonnei [9]): 0 mm; Zone size (Bacillus pumilus [10]): 0 mm; Zone size (Shigella sonnei [11]): 11 mm; Zone size (Shigella sonnei [12]): 10 mm; Zone size (Bacillus pumilus [13]): 0 mm; Zone size (Bacillus pumilus [14]): 0 mm
6 | 6.25 µg/mL (≈ 17.2 µM) | 12.5 µg/mL (≈ 34.4 µM) | > 200 µg/mL | 12.5 µg/mL (≈ 34.4 µM) | 100 µg/mL (≈ 275 µM) | COC(=O)/C=C/C(=O)NC[C@@H](NC(=O)[C@@H](N)Cc1ccccc1)C(=O)O | –
7 | > 200 µg/mL | 6.25 µg/mL (≈ 19.8 µM) | > 200 µg/mL | > 200 µg/mL | 100 µg/mL (≈ 317 µM) | CCC[C@H](NC(=O)[C@H](N)CNC(=O)/C=C/C(=O)OC)C(=O)O | –
8 | > 200 µg/mL | 6.25 µg/mL (≈ 19.8 µM) | > 200 µg/mL | > 200 µg/mL | 100 µg/mL (≈ 317 µM) | COC(=O)/C=C/C(=O)NC[C@@H](N)C(=O)N[C@H](C(=O)O)C(C)C | –
9 | > 200 µg/mL | 3.12 µg/mL (≈ 9.47 µM) | > 200 µg/mL | > 200 µg/mL | 100 µg/mL (≈ 304 µM) | COC(=O)/C=C/C(=O)NC[C@@H](N)C(=O)N[C@@H](CC(C)C)C(=O)O | –
10 | 1.56 µg/mL (≈ 5.43 µM) | 0.8 µg/mL (≈ 2.78 µM) | 100 µg/mL (≈ 348 µM) | 3.12 µg/mL (≈ 10.9 µM) | 50 µg/mL (≈ 174 µM) | COC(=O)/C=C/C(=O)NC[C@@H](NC(=O)[C@H](C)N)C(=O)O | –
11 | 100 µg/mL (≈ 290 µM) | > 200 µg/mL | > 200 µg/mL | > 200 µg/mL | > 200 µg/mL | COC(=O)/C=C/C(=O)NC[C@@H](NC(=O)[C@@H](N)CCCCN)C(=O)O | –
12 | > 200 µg/mL | 3.12 µg/mL (≈ 10.9 µM) | > 200 µg/mL | > 200 µg/mL | > 200 µg/mL | COC(=O)/C=C/C(=O)NC[C@@H](N)C(=O)N[C@@H](C)C(=O)O | –
13 | 0.4 µg/mL (≈ 1.27 µM) | 0.4 µg/mL (≈ 1.27 µM) | 100 µg/mL (≈ 317 µM) | 3.12 µg/mL (≈ 9.89 µM) | 12.5 µg/mL (≈ 39.6 µM) | CCC[C@H](N)C(=O)N[C@H](CNC(=O)/C=C/C(=O)OC)C(=O)O | Zone size (Candida albicans [4]): 40 mm; Zone size (Candida albicans [5]): 42 mm
14 | 25 µg/mL (≈ 91.5 µM) | 12.5 µg/mL (≈ 45.7 µM) | > 100 µg/mL | 50 µg/mL (≈ 183 µM) | > 200 µg/mL | COC(=O)/C=C/C(=O)NC[C@@H](NC(=O)CN)C(=O)O | –

More lines, now with the values behind:

Row | SMILES | MIC (Bacillus pumilus [1]) | MIC (Candida albicans [2]) | MIC (Escherichia coli) | MIC (Shigella sonnei [3]) | MIC (Staphylococcus aureus) | further results
15 | COC(=O)/C=C/C(=O)NC[C@@H](N)C(=O)O | > 200 µg/mL | > 200 µg/mL | > 200 µg/mL | > 200 µg/mL | > 200 µg/mL | –
16 | C[C@@H]([C@H](N)C(=O)N[C@H](C(=O)O)[C@H]1O[C@@H](n2ccc(=O)[nH]c2=O)[C@H](O)[C@@H]1O)[C@H](O)c1ccc(O)cn1.C[C@@H]([C@H](N)C(=O)N[C@H](C(=O)O)[C@H]1O[C@H](n2cc(C=O)nc2O)[C@H](O)[C@@H]1O)[C@H](O)c1ccc(O)cn1 | – | – | – | – | – | Zone size (Candida albicans [15]): 25 mm; Zone size (Candida albicans [16]): 28 mm
17 | COC(=O)/C=C/C(=O)NC[C@@H](NC(=O)[C@@H](N)Cc1ccc(O)cc1)C(=O)O | 12.5 µg/mL (≈ 32.9 µM) | 50 µg/mL (≈ 132 µM) | > 200 µg/mL | 25 µg/mL (≈ 65.9 µM) | 100 µg/mL (≈ 264 µM) | –
18 | COC(=O)/C=C/C(=O)NC[C@@H](N)C(=O)N[C@H](CNC(=O)/C=C/C(=O)OC)C(=O)O | > 200 µg/mL | > 200 µg/mL | > 200 µg/mL | > 200 µg/mL | > 200 µg/mL | –
19 | COC(=O)/C=C/C(=O)NC[C@@H](N)C(=O)N[C@@H](Cc1ccccc1)C(=O)O | > 200 µg/mL | 1.56 µg/mL (≈ 4.29 µM) | > 200 µg/mL | > 200 µg/mL | > 200 µg/mL | –
20 | COC(=O)/C=C/C(=O)NC[C@@H](N)C(=O)NCC(=O)O | > 200 µg/mL | > 200 µg/mL | > 200 µg/mL | > 200 µg/mL | > 200 µg/mL | –
21 | COC(=O)/C=C/C(=O)NC[C@@H](N)C(=O)N[C@@H](Cc1ccc(O)cc1)C(=O)O | > 200 µg/mL | 25 µg/mL (≈ 65.9 µM) | > 200 µg/mL | > 200 µg/mL | > 200 µg/mL | –
22 | Clc1ccccc1C(c1ccccc1)(c1ccccc1)n1ccnc1 [CLOTRIMAZOLE] | – | – | – | – | – | Zone size (Candida albicans [4]): 17 mm; Zone size (Candida albicans [5]): 21 mm
23 | Nc1nc(=O)[nH]cc1F [FLUCYTOSINE] | – | – | – | – | – | Zone size (Candida albicans [4]): 35 mm; Zone size (Candida albicans [5]): 39 mm
24 | Clc1ccc(COC(Cn2ccnc2)c2ccc(Cl)cc2Cl)c(Cl)c1 (stereo unspecified) [MICONAZOLE] | – | – | – | – | – | Zone size (Candida albicans [15]): 27 mm; Zone size (Candida albicans [16]): 32 mm
